Reference: ChEMBL document CHEMBL4152356, “Amphipathic sulfonamidobenzamides mimicking small antimicrobial marine natural products; investigation of antibacterial and anti-biofilm activity against antibiotic resistant clinical isolates” (Bioorg Med Chem, 2018)
Active and inactive are the calls of the source.

What was measured:
Staphylococcus aureus [1] = experiment: Antibacterial activity against Staphylococcus aureus ATCC 9144 after 48 hrs by microdilution method; assay type: functional; settings: ATCC 9144, 48 h
Method in brief: (§1)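 Broth microdilution (CLSI M07-A9, modified) in Mueller-Hinton broth; inoculum about 2.5-3 × 10^4 cells/ml mixed 1:1 with serial compound dilutions. Stock solutions in up to 100% DMSO, final DMSO ≤1%. Incubated 35 °C for 48 h.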

[2] = test system: Staphylococcus epidermidis; experiment: Antibacterial activity against methicillin resistant Staphylococcus epidermidis RP62A ATCC 35984/CCUG 31568 after 48 hrs by microdilution method; assay type: functional; settings: RP62A ATCC 35984/CCUG 31568, 48 h
Method in brief: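 Broth microdilution (modified CLSI M07-A9) against the MRSE reference strain. Inoculum of about 2.5-3 × 10^4 cells/ml in Mueller-Hinton broth mixed 1:1 with serial compound dilutions; final DMSO ≤1%. Incubated 35 °C, 48 h.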

Bacillus subtilis [3] = experiment: Antibacterial activity against Bacillus subtilis 168 ATCC 23857 after 48 hrs by microdilution method; assay type: functional; settings: subsp. subtilis str. 168 ATCC 23857, 48 h; method in brief: as §1
[4] = test system: Corynebacterium glutamicum; experiment: Antibacterial activity against Corynebacterium glutamicum ATCC 13032 after 48 hrs by microdilution method; assay type: functional; settings: ATCC 13032, 48 h; method in brief: as §1
Escherichia coli [5] = experiment: Antibacterial activity against Escherichia coli ATCC 25922 after 48 hrs by microdilution method; assay type: functional; settings: ATCC 25922, 48 h; method in brief: as §1
Pseudomonas aeruginosa [6] = experiment: Antibacterial activity against Pseudomonas aeruginosa PAO1 DSM 19880 ATCC 15692 after 48 hrs by microdilution method; assay type: functional; settings: PAO1 DSM 19880 ATCC 15692, 48 h; method in brief: as §1
Erythrocyte = experiment: Hemolytic activity against human RBC measured after 1 hr; assay type: cell-based
Method in brief: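 Washed human RBCs from a healthy donor (heparinized) at 10% in PBS pH 7.4, mixed 9:1 with serial compound dilutions, 37 °C for 1 h. Baseline set by 0.5% DMSO in 50% PBS, 100% lysis by 0.05% Triton X-100. EC50 is the concentration giving 50% lysis.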

MRC5 = experiment: Cytotoxicity against human MRC5 cells after 72 hrs by MTS assay; assay type: cell-based; settings: MRC5, 72 h
Method in brief: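 MRC-5 lung fibroblasts in DMEM with 10% FBS, 37 °C, 5% CO2; seeded at 4000 cells/well, adhered 24 h, medium replaced. Two-fold dilutions up to 100 µg/ml for 72 h, then MTS for 1 h and absorbance at 485 nm. Controls were 1% DMSO (negative) and 0.5% Triton X-100 (positive). EC50 is the concentration giving 50% inhibition of survival.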

[7] = Selectivity index, ratio of EC50 for human RBC to MIC for methicillin resistant Staphylococcus epidermidis RP62A ATCC 35984/CCUG 31568; assay type: toxicity; settings: human red blood cells (RBC), read-out: Selectivity Index
Method in brief: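 SI = hemolytic EC50 / MRSE MIC. Hemolysis: washed human RBCs (heparinized blood, healthy adult donor) at 10% in PBS pH 7.4, mixed 9:1 with serial compound dilutions, 37 °C for 1 h. 0.05% Triton X-100 set 100% lysis, 0.5% DMSO set baseline. MIC from MHB microdilution, 35 °C, […].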

Staphylococcus aureus [8] = experiment: Antibacterial activity against Staphylococcus aureus clinical isolates after 24 hrs by microdilution method; assay type: functional
Method in brief: (§2)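 Clinical isolate screen by broth microdilution with about 1-1.2 × 10^6 cells/ml and 24 h incubation. MIC is the lowest concentration with no growth. For isolate collections, MIC90 is the MIC inhibiting ≥90% of isolates. Multidrug resistance was defined as resistance to at least […] antimicrobial class.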

Enterococcus sp. = experiment: Antibacterial activity against Enterococcus sp. clinical isolates after 24 hrs by microdilution method; assay type: functional; method in brief: as §2
Escherichia coli [9] = experiment: Antibacterial activity against Escherichia coli clinical isolates after 24 hrs by microdilution method; assay type: functional; method in brief: as §2
Pseudomonas aeruginosa [10] = experiment: Antibacterial activity against Pseudomonas aeruginosa clinical isolates after 24 hrs by microdilution method; assay type: functional; method in brief: as §2
Klebsiella pneumoniae = experiment: Antibacterial activity against Klebsiella pneumoniae clinical isolates after 24 hrs by microdilution method; assay type: functional; method in brief: as §2
[11] = test system: Staphylococcus epidermidis; experiment: Antibiofilm activity against Staphylococcus epidermidis RP62A ATCC 35984/CCUG 31568 incubated for 24 +/- 2 hrs by crystal violet staining based assay; assay type: functional
Method in brief: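 Mature S. epidermidis RP62A biofilms: filtered overnight TSB culture adjusted to 2 McFarland, diluted in TSB with 1% glucose to about 6 × 10^6 CFU/ml, grown 24 ± 2 h at 37 °C static, then PBS-washed. Compounds in 50% TSBglu added for 24 ± 2 h at 37 °C. Biomass given as % of untreated control; ≥90% eradication threshold. Compounds tested at 2x, 5x and 10x MIC, 4-8 parallels on 2-3 plates, highest and lowest values excluded.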

[12] = Solubility of the compound in PBS
Bacillus subtilis [13] = experiment: Induction of membrane disruption in Bacillus subtilis 168 expressing luciferase at 12.5 ug/ml measured up to 60 secs by luminescence assay; assay type: functional, organism-based; settings: subsp. subtilis str. 168
Method in brief: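 Luminescence followed up to […]. Fold induction is maximal luminescence relative to chlorhexidine control (31 or 20 µg/ml). Mean ± SD of two experiments.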

Row | SMILES | MIC (Staphylococcus aureus [1]) [µg/mL] | MIC [2] [µg/mL] | MIC (Bacillus subtilis [3]) [µg/mL] | MIC [4] [µg/mL] | MIC (Escherichia coli [5]) [µg/mL] | MIC (Pseudomonas aeruginosa [6]) [µg/mL] | EC50 (Erythrocyte) [µg/mL] | EC50 (MRC5) [µg/mL] | selectivity ratio [7] | MIC (Staphylococcus aureus [8]) [µg/mL] | MIC (Enterococcus sp.) [µg/mL] | MIC (Escherichia coli [9]) [µg/mL] | MIC (Pseudomonas aeruginosa [10]) [µg/mL] | MIC (Klebsiella pneumoniae) [µg/mL] | MBIC=>90 [11] [µg/mL] | solubility [12] [µg/mL] | Activity (Bacillus subtilis [13])
1 | COc1c(C(C)(C)C)cc(S(=O)(=O)Nc2ccc(C(=O)NCCNC(=N)N)cc2)cc1C(C)(C)C.Cl | 4 | 4 | 4 | 4 | 32 | 64 | 64 | > 100 | 16 | 8 | 64 | > 128 | 32 | > 128 | 40 | > 64 | –
2 | CC(C)(C)c1cc(C(C)(C)C)cc(S(=O)(=O)Nc2ccc(C(=O)NCCNC(=N)N)cc2)c1.Cl | 4 | 4 | 8 | 4 | 32 | 64 | 64 | > 100 | 16 | 8 | 32 | > 128 | > 128 | > 128 | 40 | > 64 | –
3 | CC(C)(C)c1cc(C(C)(C)C)cc(S(=O)(=O)NCCCCNC(=N)N)c1.Cl | 8 | 8 | 16 | 4 | 64 | 64 | 110 | 42 | 14 | 16 | 32 | 128 | 64 | 128 | 40 | – | –
4 | CC(C)(C)c1cc(C(C)(C)C)cc(S(=O)(=O)N2CCC(C(=O)NCCNC(=N)N)CC2)c1.Cl | 16 | 16 | 16 | 4 | 64 | 128 | 124 | > 100 | 8 | – | – | – | – | – | 80 | – | –
5 | CN(c1ccc(C(=O)NCCNC(=N)N)cc1)S(=O)(=O)c1cc(C(C)(C)C)cc(C(C)(C)C)c1.Cl | 4 | 4 | 4 | 2 | 32 | 16 | 45 | 36 | 11 | 4 | 32 | 32 | 16 | 64 | 40 | – | –
6 | Cl.N=C(N)NCCNC(=O)c1ccc(NS(=O)(=O)c2cc(C(F)(F)F)cc(C(F)(F)F)c2)cc1 | > 128 | > 128 | > 128 | > 128 | > 128 | > 128 | 64 | > 100 | – | – | – | – | – | – | – | > 64 | –
7 | Cc1cc(C(=O)NCCNC(=N)N)ccc1NS(=O)(=O)c1cc(C(C)(C)C)cc(C(C)(C)C)c1.Cl | 8 | 4 | 8 | 4 | 32 | > 128 | 104 | 56 | 26 | 8 | 32 | 64 | 64 | > 128 | 40 | – | –
8 | CC(C)(C)c1cc(C(C)(C)C)cc(S(=O)(=O)Nc2ccc(CC(=O)NCCNC(=N)N)cc2)c1.Cl | 16 | 8 | 8 | 8 | 64 | 64 | 101 | 55 | 13 | 16 | 32 | 64 | 64 | 128 | 40 | – | –
9 | CC(C)(C)c1cc(C(C)(C)C)cc(S(=O)(=O)Nc2cccc(C(=O)NCCNC(=N)N)c2)c1.Cl | 8 | 8 | 8 | 4 | 32 | 32 | 92 | > 100 | 12 | 8 | 32 | 64 | 64 | 128 | 40 | – | –
10 | CC(C)(C)c1cc(C(C)(C)C)cc(S(=O)(=O)Nc2cc3ccccc3cc2C(=O)NCCN)c1.Cl | 4 | 4 | 4 | 2 | 8 | 32 | 21 | 22 | 5 | 8 | 8 | 32 | 32 | 128 | – | – | –
11 | CC(C)(C)c1cc(C(C)(C)C)cc(S(=O)(=O)NCc2ccc(C(=O)NCCNC(=N)N)cc2)c1.Cl | 16 | 8 | 8 | 4 | 32 | 32 | 113 | > 100 | 14 | 16 | 64 | 128 | 64 | 128 | 80 | – | –
12 | CN(c1cccc(C(=O)NCCNC(=N)N)c1)S(=O)(=O)c1cc(C(C)(C)C)cc(C(C)(C)C)c1.Cl | 4 | 4 | 4 | 2 | 32 | 32 | 95 | 91 | 24 | 8 | 16 | 32 | 32 | 64 | 40 | – | Active
13 | Cl.N=C(N)NCCNC(=O)c1ccc(NS(=O)(=O)c2ccc3ccccc3c2)cc1 | 64 | 32 | 64 | 32 | > 128 | > 128 | > 128 | > 100 | > 4 | 128 | > 128 | > 128 | > 128 | > 128 | 160 | – | –
